# Results reported in PMC5435566 (Nature chemical biology, 2017).
# Assays:
# [1] = Solubility; type: physicochemical
# [2] = system: human LMPTP-A mutants (Y49, Y131, Y132); assay: Inhibition of LMPTP-A mutants, OMFP substrate; type: biochemical; conditions: 0.4 mM OMFP, versus wild-type LMPTP-A
# Procedure, shortened: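 Wild-type and mutant human LMPTP-A were assayed with 0.4 mM OMFP in 50 mM Bis-Tris pH 6.0, 1 mM DTT, 0.01% Triton X-100 at 37°C across test-compound concentrations. OMFP hydrolysis was monitored continuously by fluorescence (ex 485/em 525 nm) and reported as % activity, from 3 independent experiments.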
# [3] = biological target: T1, human LMPTP-A (Homo sapiens, UniProt P24666); assay: Isothermal titration calorimetry; type: binding
# T1 sequence (P24666 1-158): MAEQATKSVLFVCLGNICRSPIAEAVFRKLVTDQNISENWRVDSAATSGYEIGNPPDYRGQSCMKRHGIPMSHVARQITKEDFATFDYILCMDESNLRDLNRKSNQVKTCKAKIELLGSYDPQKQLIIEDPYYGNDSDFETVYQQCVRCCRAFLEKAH
# Procedure, shortened: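 ITC was run at 23°C: 2 μl injections of 0.5 mM test compound into 50 μM human LMPTP-A, with or without 200 μM sodium orthovanadate to form the cysteine adduct. Tris runs used 10 mM Tris pH 7.5, 75 mM NaCl, 0.5 mM β-mercaptoethanol, 5% DMSO; parallel runs used phosphate buffer. Kd, ΔH and −TΔS were derived from the titrations.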
# [4] = system: insulin receptor (IR) tyrosine phosphorylation in HepG2 hepatocytes; assay: IR phosphorylation in HepG2 cells; type: cell-based, human; conditions: 10 μM compound overnight, 10 nM insulin 5 min
# Procedure, shortened: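 HepG2 cells were grown in MEM with 10% FBS and pen/strep and confirmed mycoplasma-free. Cells were treated overnight with 10 μM test compound or DMSO in 0.1% FBS medium, then stimulated with 10 nM bovine insulin for 5 min at 37°C. Read-outs were anti-IRβ immunoprecipitation with pY1162/Y1163 Western blot (2 experiments) and pIRβ Y1150/Y1151 sandwich ELISA (5 experiments).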
SMILES,solubility [1],inhibition of LMPTP-A mutated at Y49 and Y132 [2],inhibition of LMPTP-A mutated at Y131 alone or in combination with Y49 and Y132 [2],"Kd ([3]; Tris buffer, no vanadate) [µM]",Kd ([3]; phosphate buffer) [µM],"−TΔS ([3]; Tris buffer, no vanadate) [kcal/mol]",−TΔS ([3]; phosphate buffer) [kcal/mol],HepG2 IR phosphorylation after insulin stimulation [4]
N#Cc1ccccc1-c1cc(NCCCN2CCCCC2)c2ccccc2n1 [Compd. 18],highly soluble,substantially reduced,completely abolished,8 ± 2,10 ± 2,-6.4 ± 0.3,-5.6 ± 0.3,
c1ccc(-c2cc(SCCCN3CCCCC3)c3ccccc3n2)cc1 [Compd. 28],,,,,,,,had no effect
